Test results as given in paper PMC9008867 (Therapeutic Advances in Medical Oncology, 2022).
Read-outs that look alike come from different tables or passages of the source.

Experiments:
[1] = system: Asian patients with advanced or metastatic malignancies; assay: Adverse events; type: in vivo, human; conditions: Schedule 2; patients n (%)
Outline: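 Test compound given orally by schedule. Schedule 1: Mon/Thu, 28-day cycle. Schedule 2: Mondays weekly, 28-day cycle. Schedule 3: Mon/Wed for 2 of 3 weeks, 21-day cycle. Schedule 4: Mon/Wed/Fri, 28-day cycle. All patients received anorexia/nausea prophylaxis. AEs were recorded up to 30 days after the last dose and graded every 2 weeks for cycles 1–2, then every 4 weeks.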

[2] = system: Asian patients with advanced or metastatic malignancies; type: in vivo, human
[3] = expansion phase, with drug holiday and pre-emptive antiemetic regimen

SMILES: O=C(/C=C\n1cnc(-c2cc(C(F)(F)F)cc(C(F)(F)F)c2)n1)NNc1cnccn1 [selinexor]
- Abdominal discomfort, Any grade [1]: 4 (23.52) %
- Abdominal discomfort, G1/G2 [1]: 4 (23.52) %
- Anaemia, Any grade [1]: 6 (35.29) %
- Anorexia, Any grade [1]: 10 (58.8) %
- Back pain, Any grade [1]: 1 (5.88) %
- Constipation, Any grade [1]: 1 (5.88) %
- Diarrhoea, Any grade [1]: 3 (17.64) %
- Edema, Any grade [1]: 1 (5.88) %
- Fatigue, Any grade [1]: 14 (82.35) %
- Hypokalaemia, Any grade [1]: 2 (11.76) %
- Hypomagnesemia, Any grade [1]: 5 (29.41) %
- Hyponatremia, Any grade [1]: 11 (64.70) %
- Hypophosphatemia, Any grade [1]: 3 (17.64) %
- Hypotension, Any grade [1]: 1 (5.88) %
- Intention tremor, Any grade [1]: 1 (5.88) %
- Mucositis, Any grade [1]: 1 (5.88) %
- Nausea, Any grade [1]: 11 (64.70) %
- Neutropenia, Any grade [1]: 2 (11.76) %
- Palpitation, Any grade [1]: 1 (5.88) %
- Pneumonitis, Any grade [1]: 1 (5.88) %
- Raised amylase/lipase, Any grade [1]: 1 (5.88) %
- Raised amylase/lipase, G1/G2 [1]: 1 (5.88) %
- Thrombocytopenia, Any grade [1]: 6 (35.29) %
- Vomiting, Any grade [1]: 7 (41.17) %
- Weight loss, Any grade [1]: 5 (29.41) %
- tolerability ([2]; 60 mg twice a week, 2 out of 3 weeks, Asian patients): well tolerated
- Grade 3 fatigue ([2]; dose expansion phase): 8%
- grade 3 or 4 anaemia ([2]; dose expansion phase): 2%
- grade 3 or 4 hyponatremia ([2]; dose expansion phase): 23%
- grade 3 or 4 thrombocytopenia ([2]; dose expansion phase): 5%
- grade 3 or 4 vomiting ([2]; dose expansion phase): 5%
- patients with grade 3 or 4 cytopenias ([2]; expansion phase): less than 3%
- grade 3 or more nausea [2, 3]: no grade 3 or more nausea
- incidence of nausea [2, 3]: 30%
- deaths ([2]; phase 1b expansion cohort, none attributed to the study drug): Five
- Abdominal discomfort, Any grade ([2]; phase 1b, patients n (%)): 5 (13.15) %
- Abdominal discomfort, G1/G2 ([2]; phase 1b, patients n (%)): 4 (10.52) %
- Abdominal discomfort, G3/G4 ([2]; phase 1b, patients n (%)): 1 (2.63) %
- Abdominal distension, Any grade ([2]; phase 1b, patients n (%)): 1 (2.63) %
- Abdominal distension, G3/G4 ([2]; phase 1b, patients n (%)): 1 (2.63) %
- Abnormal thyroid function, Any grade ([2]; phase 1b, patients n (%)): 2 (5.26) %
- Abnormal thyroid function, G1/G2 ([2]; phase 1b, patients n (%)): 2 (5.26) %
- Acute kidney injury, Any grade ([2]; phase 1b, patients n (%)): 1 (2.63) %
- Acute kidney injury, G1/G2 ([2]; phase 1b, patients n (%)): 1 (2.63) %
- Anaemia, Any grade ([2]; phase 1b, patients n (%)): 6 (15.78) %
- Anorexia, Any grade ([2]; phase 1b, patients n (%)): 18 (47.36) %
- Ascites, Any grade ([2]; phase 1b, patients n (%)): 2 (5.26) %
- Asthenia, Any grade ([2]; phase 1b, patients n (%)): 1 (2.63) %
- Back pain, Any grade ([2]; phase 1b, patients n (%)): 2 (5.26) %
- Blurring of vision, Any grade ([2]; phase 1b, patients n (%)): 3 (7.89) %
- Blurring of vision, G1/G2 ([2]; phase 1b, patients n (%)): 3 (7.89) %
- Constipation, Any grade ([2]; phase 1b, patients n (%)): 6 (15.78) %
- Cough, Any grade ([2]; phase 1b, patients n (%)): 2 (5.26) %
- Dehydration, Any grade ([2]; phase 1b, patients n (%)): 2 (5.26) %
- Diarrhoea, Any grade ([2]; phase 1b, patients n (%)): 10 (26.31) %
- Dysgeusia, Any grade ([2]; phase 1b, patients n (%)): 12 (31.57) %
- Dyspnoea/Shortness of breath, Any grade ([2]; phase 1b, patients n (%)): 2 (5.26) %
- Dyspnoea/Shortness of breath, G1/G2 ([2]; phase 1b, patients n (%)): 2 (5.26) %
- Fever, Any grade ([2]; phase 1b, patients n (%)): 2 (5.26) %
- Giddiness, Any grade ([2]; phase 1b, patients n (%)): 3 (7.89) %
- Hyperglycaemia, Any grade ([2]; phase 1b, patients n (%)): 2 (5.26) %
- Hypersalivation, Any grade ([2]; phase 1b, patients n (%)): 1 (2.63) %
- Hyperuricaemia, Any grade ([2]; phase 1b, patients n (%)): 1 (2.63) %
- Hypocalcaemia, Any grade ([2]; phase 1b, patients n (%)): 1 (2.63) %
- Hypokalaemia, Any grade ([2]; phase 1b, patients n (%)): 7 (18.42) %
- Hypomaganesemia, Any grade ([2]; phase 1b, patients n (%)): 3 (7.89) %
- Hyponatremia, Any grade ([2]; phase 1b, patients n (%)): 20 (52.63) %
- Hypophosphataemia, Any grade ([2]; phase 1b, patients n (%)): 5 (13.15) %
- Increased creatinine, Any grade ([2]; phase 1b, patients n (%)): 2 (5.26) %
- Increased creatinine, G1/G2 ([2]; phase 1b, patients n (%)): 2 (5.26) %
- Lethargy, Any grade ([2]; phase 1b, patients n (%)): 1 (2.63) %
- Loss of Appetite, Any grade ([2]; phase 1b, patients n (%)): 8 (21.05) %
- Mood swing, Any grade ([2]; phase 1b, patients n (%)): 1 (2.63) %
- Mucositis, Any grade ([2]; phase 1b, patients n (%)): 2 (5.26) %
- Nausea, Any grade ([2]; phase 1b, patients n (%)): 12 (31.57) %
- Peripheral neuropathy, Any grade ([2]; phase 1b, patients n (%)): 2 (5.26) %
- Peripheral neuropathy, G1/G2 ([2]; phase 1b, patients n (%)): 2 (5.26) %
- Pneumonia, Any grade ([2]; phase 1b, patients n (%)): 1 (2.63) %
- Pulmonary embolism, Any grade ([2]; phase 1b, patients n (%)): 1 (2.63) %
- Pulmonary embolism, G1/G2 ([2]; phase 1b, patients n (%)): 1 (2.63) %
- Raised amylase/lipase, Any grade ([2]; phase 1b, patients n (%)): 1 (2.63) %
- Raised amylase/lipase, G1/G2 ([2]; phase 1b, patients n (%)): 1 (2.63) %
- Raised amylase/lipase, G3/G4 ([2]; phase 1b, patients n (%)): 1 (2.63) %
- Reflux, Any grade ([2]; phase 1b, patients n (%)): 1 (2.63) %
- Rt buttock pain, Any grade ([2]; phase 1b, patients n (%)): 1 (2.63) %
- Rt leg pain, Any grade ([2]; phase 1b, patients n (%)): 1 (2.63) %
- Thrombocytopenia, Any grade ([2]; phase 1b, patients n (%)): 6 (15.78) %
- Transaminitis, Any grade ([2]; phase 1b, patients n (%)): 3 (7.89) %
- URTI, Any grade ([2]; phase 1b, patients n (%)): 1 (2.63) %
- Urinary retention, Any grade ([2]; phase 1b, patients n (%)): 1 (2.63) %
- Vomiting, Any grade ([2]; phase 1b, patients n (%)): 8 (21.05) %
- Weight loss, Any grade ([2]; phase 1b, patients n (%)): 6 (15.78) %
